Laboratory results as given in ChEMBL document CHEMBL4689842, “EUbOPEN Chemogenomics Library wave 1” (2021).
Several values for one entry are separate records, joined by “and”; a condition that tells them apart may be missing. Equal entries are not always repeated.

How the values were obtained:
Type in all cases: toxicity, cell-based
HEK-293T [1] = assay: Multiplex assay against HEK293T; conditions: human, 10 µM, compound concentration 10 uM;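 on Population Tubulin-Different-Phenotype (%): share of the cells with healthy nuclei that show this phenotype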
Procedure, shortened: (§1)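 Four dyes were applied at seeding to live cells: Hoechst33342, BioTracker Green Microtubule Cytoskeleton Dye, MitoTracker Red and Annexin V Alexa Fluor 680. Imaging after compound addition used a CQ1 microscope at 37°C and 5% CO2. CellPathfinder machine-learning gating then sorted cells into Hoechst high-intensity objects or normal cells, normal cells into healthy, pyknosed or fragmented nuclei, and pyknosed cells into mitotic or apoptotic, with tubulin, mitochondrial-mass and membrane-permeability phenotypes given as per cents of healthy-nucleus cells.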

HEK-293T [2] = assay: Incucyte cell viability with HEK293T; conditions: human, 10 µM, compound concentration 10 uM; further: filed as whole numbers so only -1 and 0 and 1 occur
Fibroblast = assay: Multiplex assay against human fibroblast; conditions: 10 µM, compound concentration 10 uM; procedure, shortened: as §1

Structure (SMILES): CN1CCN(C(=O)C(C)(C)c2ccc(C(=O)Nc3cn4cc(-c5ccncc5)ccc4n3)cc2)CC1 [T3-CLK]
- Population Membrane Permeable-Phenotype (%) (HEK-293T [1]; 24 h, replicate 2): 14% and 16% and 8%
- Population Normal (%) (HEK-293T [1]; 24 h, replicate 2): 91% and 97% and 94%
- Population Tubulin-Different-Phenotype (%) (HEK-293T [1]; 24 h, replicate 2): 91% and 70% and 94%
- Population Apoptotic (%) (HEK-293T [1]; 48 h, replicate 1): 92%
- Population Fragmented Nuclei (%) (HEK-293T [1]; 48 h, replicate 1): 19%
- Population Healthy Nuclei (%) (HEK-293T [1]; 48 h, replicate 1): 10%
- Population Hoechst High Intensity Objects (%) (HEK-293T [1]; 48 h, replicate 1): 18%
- Population Membrane Permeable-Phenotype (%) (HEK-293T [1]; 48 h, replicate 1): 0%
- Population Mitochondria Different-Phenotype (%) (HEK-293T [1]; 48 h, replicate 1): 94%
- Population Mitotic Cells (%) (HEK-293T [1]; 48 h, replicate 1): 7%
- Population Normal (%) (HEK-293T [1]; 48 h, replicate 1): 81%
- Population Pyknosed Nuclei (%) (HEK-293T [1]; 48 h, replicate 1): 70%
- Population Tubulin-Different-Phenotype (%) (HEK-293T [1]; 48 h, replicate 1): 77%
- Total Cell Count (HEK-293T [1]; 48 h, replicate 1): 216
- Population Apoptotic (%) (HEK-293T [1]; 48 h, replicate 2): 91%
- Population Fragmented Nuclei (%) (HEK-293T [1]; 48 h, replicate 2): 7%
- Population Healthy Nuclei (%) (HEK-293T [1]; 48 h, replicate 2): 17%
- Population Hoechst High Intensity Objects (%) (HEK-293T [1]; 48 h, replicate 2): 4%
- Population Membrane Permeable-Phenotype (%) (HEK-293T [1]; 48 h, replicate 2): 12%
- Population Mitochondria Different-Phenotype (%) (HEK-293T [1]; 48 h, replicate 2): 79%
- Population Mitotic Cells (%) (HEK-293T [1]; 48 h, replicate 2): 8%
- Population Normal (%) (HEK-293T [1]; 48 h, replicate 2): 95%
- Population Pyknosed Nuclei (%) (HEK-293T [1]; 48 h, replicate 2): 75%
- Population Tubulin-Different-Phenotype (%) (HEK-293T [1]; 48 h, replicate 2): 87%
- Total Cell Count (HEK-293T [1]; 48 h, replicate 2): 142
- Growth Rate (HEK-293T [2]; 0 h, replicate number 2, timepoint 0 hours): 1
- Growth Rate (HEK-293T [2]; 6 h, replicate number 1, timepoint 6 hours): 0
- Growth Rate (HEK-293T [2]; 12 h, replicate number 1, timepoint 12 hours): 0
- Growth Rate (HEK-293T [2]; 18 h, replicate number 1, timepoint 18 hours): 0
- Growth Rate (HEK-293T [2]; 24 h, replicate number 1, timepoint 24 hours): 0
- Population Apoptotic (%) (Fibroblast; 12 h, replicate 1): 65% and 61% and 86%
- Population Fragmented Nuclei (%) (Fibroblast; 12 h, replicate 1): 35% and 22%
- Population Healthy Nuclei (%) (Fibroblast; 12 h, replicate 1): 48% and 50% and 64%
- Population Hoechst High Intensity Objects (%) (Fibroblast; 12 h, replicate 1): 12% and 17%
- Population Mitochondria Different-Phenotype (%) (Fibroblast; 12 h, replicate 1): 6%
- Population Mitotic Cells (%) (Fibroblast; 12 h, replicate 1): 35% and 38% and 13%
- Population Normal (%) (Fibroblast; 12 h, replicate 1): 87% and 82%
- Population Pyknosed Nuclei (%) (Fibroblast; 12 h, replicate 1): 15% and 14% and 13%
- Total Cell Count (Fibroblast; 12 h, replicate 1): 145 and 330 and 306
- Population Membrane Permeable-Phenotype (%) (Fibroblast; 12 h, replicate 2): 31% and 20% and 21%
- Population Normal (%) (Fibroblast; 12 h, replicate 2): 73% and 49% and 92%
- Population Pyknosed Nuclei (%) (Fibroblast; 12 h, replicate 2): 6% and 9% and 11%
- Population Tubulin-Different-Phenotype (%) (Fibroblast; 12 h, replicate 2): 44% and 60% and 94%
- Total Cell Count (Fibroblast; 12 h, replicate 2): 87 and 63 and 57
- Population Apoptotic (%) (Fibroblast; 24 h, replicate 1): 69% and 55% and 80%
- Population Fragmented Nuclei (%) (Fibroblast; 24 h, replicate 1): 37% and 35% and 18%
- Population Healthy Nuclei (%) (Fibroblast; 24 h, replicate 1): 48% and 45% and 67%
- Population Hoechst High Intensity Objects (%) (Fibroblast; 24 h, replicate 1): 18% and 11% and 13%
- Population Mitotic Cells (%) (Fibroblast; 24 h, replicate 1): 30% and 44% and 20%
- Population Normal (%) (Fibroblast; 24 h, replicate 1): 81% and 88% and 86%
- Population Pyknosed Nuclei (%) (Fibroblast; 24 h, replicate 1): 13% and 19%
- Total Cell Count (Fibroblast; 24 h, replicate 1): 335 and 161 and 296
- Population Membrane Permeable-Phenotype (%) (Fibroblast; 24 h, replicate 2): 33% and 17%
- Population Normal (%) (Fibroblast; 24 h, replicate 2): 58% and 90% and 61%
- Population Pyknosed Nuclei (%) (Fibroblast; 24 h, replicate 2): 9% and 11% and 6%
- Population Tubulin-Different-Phenotype (%) (Fibroblast; 24 h, replicate 2): 33% and 88% and 50%
- Total Cell Count (Fibroblast; 24 h, replicate 2): 53 and 57 and 76
- Population Apoptotic (%) (Fibroblast; 48 h, replicate 1): 52%
- Population Fragmented Nuclei (%) (Fibroblast; 48 h, replicate 1): 52%
- Population Healthy Nuclei (%) (Fibroblast; 48 h, replicate 1): 32%
- Population Hoechst High Intensity Objects (%) (Fibroblast; 48 h, replicate 1): 17%
- Population Membrane Permeable-Phenotype (%) (Fibroblast; 48 h, replicate 1): 32%
- Population Mitochondria Different-Phenotype (%) (Fibroblast; 48 h, replicate 1): 20%
- Population Mitotic Cells (%) (Fibroblast; 48 h, replicate 1): 47%
- Population Normal (%) (Fibroblast; 48 h, replicate 1): 82%
- Population Pyknosed Nuclei (%) (Fibroblast; 48 h, replicate 1): 15%
- Population Tubulin-Different-Phenotype (%) (Fibroblast; 48 h, replicate 1): 76%
- Total Cell Count (Fibroblast; 48 h, replicate 1): 162
- Population Apoptotic (%) (Fibroblast; 48 h, replicate 2): 63%
- Population Fragmented Nuclei (%) (Fibroblast; 48 h, replicate 2): 38%
- Population Healthy Nuclei (%) (Fibroblast; 48 h, replicate 2): 49%
- Population Hoechst High Intensity Objects (%) (Fibroblast; 48 h, replicate 2): 6%
- Population Membrane Permeable-Phenotype (%) (Fibroblast; 48 h, replicate 2): 47%
- Population Mitochondria Different-Phenotype (%) (Fibroblast; 48 h, replicate 2): 15%
- Population Mitotic Cells (%) (Fibroblast; 48 h, replicate 2): 36%
- Population Normal (%) (Fibroblast; 48 h, replicate 2): 93%
- Population Pyknosed Nuclei (%) (Fibroblast; 48 h, replicate 2): 12%
- Population Tubulin-Different-Phenotype (%) (Fibroblast; 48 h, replicate 2): 65%
- Total Cell Count (Fibroblast; 48 h, replicate 2): 95
